Marks after values point to notes of the source that are not given here.
Legend:
FXIa-DEGR = FXIa-DEGR (Homo sapiens, UniProt P03951); assay: Fluorescence titration of active site labeled FXIa; type: binding; conditions: 250 nM FXIa-DEGR, pH 7.4, 37 °C; for ΔFMAX: 547 nm
How it was run: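 Plasma-derived human FXIa with a dansyl active-site label (FXIa-DEGR, 250 nM) in 50 mM Tris-HCl pH 7.4, 150 mM NaCl, 0.1% PEG8000 at 37 °C was titrated with aliquots of test compound in the same buffer. Emission at 547 nm (excitation 345 nm) was tracked. Hill-equation fits gave KD,app, n and ΔFMAX. At least two runs were done.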

human plasma [1] = assay: Activated partial thromboplastin time; type: biochemical
How it was run: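 Citrated pooled normal human plasma was mixed with test compound and prewarmed APTT reagent (0.2% ellagic acid) and incubated 4 min at 37 °C. Clotting was started with prewarmed 25 mM CaCl2, and clot time was read on a fibrometer. Runs were in duplicate. A quadratic trend line of clot time versus concentration gave the concentration doubling clotting time.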

human plasma [2] = assay: Prothrombin time; type: biochemical
How it was run: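 One-stage recalcification assay. Test compound was brought up in citrated pooled normal human plasma and held 30 s at 37 °C. Prewarmed reconstituted thromboplastin-D was added, and clot time was read on a fibrometer. Runs were in duplicate and the mean of two is reported. A quadratic trend line gave the concentration needed to double clotting time.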

FXIa-CD = FXIa-CD (Homo sapiens, UniProt P03951, C500S); assay: Inhibition of recombinant wild type FXIa catalytic domain; type: biochemical; conditions: catalytic domain alone
How it was run: (§1)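 Human FXI cDNA with Cys362Ser/Cys482Ser, so the catalytic domain separates from the heavy chain, carried alanine substitutions at 170-helix residues (single or combined). It was stably expressed in HEK-293 with serum-free medium and purified on anti-FXI 1G5.12 affinity. It was activated with 5 μg/ml FXIIa at 37 °C, and the catalytic domain was isolated on 1G5.12. Dose-response used S2366 hydrolysis in 50 mM Tris-HCl pH 7.4, 150 mM NaCl, 0.1% PEG8000, 0.02% Tween80 at 37 °C, with logistic fits.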

[3] = tested on: Lys529Ala,Arg530Ala,Arg532Ala FXIa-CD; assay: Inhibition of FXIa-CD triple mutant; type: biochemical, human; conditions: Arg532Ala vs FXIa-CD
How it was run: as §1

Lys535Ala FXIa-CD = Lys535Ala FXIa-CD (Homo sapiens, UniProt P03951, C500S/K553A); assay: Inhibition of Lys535Ala FXIa-CD mutant; type: biochemical
How it was run: as §1

Lys539Ala FXIa-CD = Lys539Ala FXIa-CD (Homo sapiens, UniProt P03951, C500S/K557A); assay: Inhibition of Lys539Ala FXIa-CD mutant; type: biochemical
How it was run: as §1

[4] = target: FXIa–CD containing Lys529Ala,Arg530Ala,Arg532Ala triple mutations (Homo sapiens, UniProt P03951, C500S/K547A/R548A/R550A); assay: Polybrene competition, S2366 hydrolysis, FXIa-CD triple mutant; type: biochemical; conditions: 30 μM polybrene
How it was run: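 Recombinant FXIa catalytic domain bearing Lys529Ala/Arg530Ala/Arg532Ala (HEK-293 expressed, affinity purified, FXIIa-activated) was tested alongside full-length FXIa and wild-type catalytic domain. Proteolytic activity was measured by S2366 hydrolysis in the presence of 30 μM polybrene and 3 μM test compound.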

human factor XIa [5] = target: T1, human factor XIa (Homo sapiens, UniProt P03951); assay: Michaelis-Menten kinetics of S2366 hydrolysis by FXIa in presence of 14S; type: biochemical
human factor XIa [6] = target: T1, human factor XIa; assay: Direct inhibition of FXIa, chromogenic substrate; type: biochemical

FXIa-DEGR, sequence (P03951 388-625 limits assumed): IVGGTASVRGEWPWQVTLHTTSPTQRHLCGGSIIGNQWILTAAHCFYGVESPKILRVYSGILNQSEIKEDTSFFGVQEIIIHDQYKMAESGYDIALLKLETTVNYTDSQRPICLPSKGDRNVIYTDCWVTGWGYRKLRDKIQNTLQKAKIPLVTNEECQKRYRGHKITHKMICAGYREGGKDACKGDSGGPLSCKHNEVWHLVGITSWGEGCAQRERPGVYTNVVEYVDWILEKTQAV
FXIa-DEGR, sequence (P03951 19-387 partner limits assumed): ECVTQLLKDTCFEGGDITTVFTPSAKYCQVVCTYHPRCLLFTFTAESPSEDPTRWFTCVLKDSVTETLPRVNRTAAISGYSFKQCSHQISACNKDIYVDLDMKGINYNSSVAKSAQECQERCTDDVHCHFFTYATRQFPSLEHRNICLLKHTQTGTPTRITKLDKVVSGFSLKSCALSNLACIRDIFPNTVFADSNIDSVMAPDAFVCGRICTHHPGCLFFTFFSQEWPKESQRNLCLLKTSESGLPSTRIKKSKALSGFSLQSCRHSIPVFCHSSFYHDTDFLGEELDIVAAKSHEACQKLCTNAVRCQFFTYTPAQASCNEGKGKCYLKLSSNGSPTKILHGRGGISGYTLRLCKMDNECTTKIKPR
T1 sequence (P03951 388-625 limits assumed): as the sequence (P03951 388-625 limits assumed) above
T1 sequence (P03951 19-387 partner limits assumed): as the sequence (P03951 19-387 partner limits assumed) above
FXIa-CD, sequence (P03951 388-625 C500S): as the sequence (P03951 388-625 limits assumed) above, with C113S counted along it
Lys535Ala FXIa-CD, sequence (P03951 388-625 C500S/K553A): as the sequence (P03951 388-625 limits assumed) above, with C113S, K166A counted along it
Lys539Ala FXIa-CD, sequence (P03951 388-625 C500S/K557A): as the sequence (P03951 388-625 limits assumed) above, with C113S, K170A counted along it
FXIa–CD containing Lys529Ala,Arg530Ala,Arg532Ala triple mutations, sequence (P03951 388-625 C500S/K547A/R548A/R550A): as the sequence (P03951 388-625 limits assumed) above, with C113S, K160A, R161A, R163A counted along it

In the case of O=c1c2ccccc2nc(-c2ccc(OS(=O)(=O)O)cc2)n1CCCCCCn1cc(Cn2c(-c3ccc(OS(=O)(=O)O)cc3)nc3ccccc3c2=O)nn1 [Inhibitor 16S], the Hill coefficient n (FXIa-DEGR) is reported as 6.4 ± 2.0, the ΔFMAX (FXIa-DEGR) is reported as 90 ± 3% and the “prolongation of APTT” value (human plasma [1]) is reported as “dose-dependent prolongation”. The “2 × PT (concentration to double clotting time)” value (human plasma [2]; citrated human plasma) was greater than 2000 µM, the “activity in the PT assay” value (human plasma [2]; human plasma) was “much less active” and the “inhibition of FXIa-CD compared with wild-type enzyme” value (FXIa-CD) was “as potently as the wild-type enzyme”. The reduction in potency [3] was “approximately 5 fold”, the “change in IC50 from wild-type FXIa-CD” value (Lys535Ala FXIa-CD) was “no change in IC50” and the “change in IC50 from wild-type FXIa-CD” value (Lys539Ala FXIa-CD) was “no change in IC50”. The “loss in inhibition by addition of polybrene” value [4] was 1.45 fold.

O=c1c2ccccc2nc(-c2cccc(OS(=O)(=O)O)c2)n1CCCCn1cc(Cn2c(-c3ccc(OS(=O)(=O)O)cc3)nc3ccccc3c2=O)nn1 [Inhibitor 14S] was tested, and the “mechanism of factor XIa inhibition” value (human factor XIa [5]) was “non-competitive”, the “VMAX of substrate hydrolysis” value (human factor XIa [5]; 135 μM 14S, pH 7.4, 37 °C) was 5.1±0.5 mAU/min and the Hill coefficient n (FXIa-DEGR) was 9.0 ± 1.1. The ΔFMAX (FXIa-DEGR) was 57 ± 2%.

For O=c1c2ccccc2nc(-c2ccc(OS(=O)(=O)O)cc2)n1CCCCCn1cc(Cn2c(-c3ccc(OS(=O)(=O)O)cc3)nc3ccccc3c2=O)nn1 [Inhibitor 15S], the Hill coefficient n (FXIa-DEGR) was 6.8 ± 2.7, the ΔFMAX (FXIa-DEGR) was 72 ± 2% and the “prolongation of APTT” value (human plasma [1]) was “dose-dependent prolongation”. The “activity in the PT assay” value (human plasma [2]; human plasma) was “much less active”.

In the case of O=c1c2ccccc2nc(-c2ccc(OS(=O)(=O)O)cc2)n1Cc1cn(CCn2cc(Cn3c(-c4ccc(OS(=O)(=O)O)cc4)nc4ccccc4c3=O)nn2)nn1 [Inhibitor 28S], the IC50 (human factor XIa [6]) is reported as less than 100 µM and the “fold less potent than 15S” value (human factor XIa [6]; versus 15S) is reported as “approximately 6 fold”.

CC(=O)Oc1cccc(-c2nc3ccccc3c(=O)n2Cc2cn(CCCCn3c(-c4cccc(OS(=O)(=O)O)c4)nc4ccccc4c3=O)nn2)c1 [Inhibitor 7S] was tested, and the “inhibition of factor XIa (in words)” value (human factor XIa [6]; pH 7.4, 37 °C) was “inactive”.

With O=c1c2ccccc2nc(-c2ccc(OS(=O)(=O)O)cc2)n1CCCCn1cc(Cn2c(-c3ccc(OS(=O)(=O)O)cc3)nc3ccccc3c2=O)nn1 [Inhibitor 13S] the Hill coefficient n (FXIa-DEGR) was 7.9 ± 1.9, the ΔFMAX (FXIa-DEGR) was 66 ± 2 ^b % and the “prolongation of APTT” value (human plasma [1]) was “dose-dependent prolongation”. The “activity in the PT assay” value (human plasma [2]; human plasma) was “reasonable dose-dependent prolongation of clotting time” and the “2-fold increase in PT (concentration)” value (human plasma [2]; human plasma, calculated from trend line) was “about 1.12 mM”.

— publication PMC3625964 (Journal of medicinal chemistry, 2013)
